In ChEMBL document CHEMBL1146365, “Synthesis and biological evaluation of new N-(2-hydroxy-4(or 5)-nitro/aminophenyl)benzamides and phenylacetamides as antimicrobial agents” (2007):
Values after ≈ are worked out from the molar mass of the structure shown.

What was measured:
Pseudomonas aeruginosa [1] = experiment: Antibacterial activity against Pseudomonas aeruginosa ATCC […] assessed after 24 hrs by serial dilution method
Candida albicans [2] = experiment: Antifungal activity against Candida albicans isolate assessed after 48 hrs by serial dilution method; assay type: functional
How it was run: (§1)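 Broth microdilution per CLSI M27-A in RPMI-1640 with L-glutamine, MOPS-buffered pH 7, with 2-fold compound dilutions. Yeasts were subcultured twice on SDA at 35 °C for 24–48 h. Inoculum was diluted from McFarland 0.5 to 10^4 cfu/ml, giving 10^3 cfu/ml in wells. Incubated 35 °C, humid chamber, 48 h, in triplicate. MIC = lowest concentration with no macroscopic growth.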

Staphylococcus aureus [3] = experiment: Antibacterial activity against Staphylococcus aureus ATCC 25923 assessed after 24 hrs by serial dilution method; assay type: functional
How it was run: (§2)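 Strains were subcultured twice on MHA at 37 °C overnight. Inoculum was diluted from McFarland 0.5 to 10^5 cfu/ml, giving 10^4 cfu/ml in wells. Solvent, medium and organism-only controls were included. Incubated 37 °C, humid chamber, 24 h, in triplicate. MIC = lowest concentration with no macroscopic growth.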

Bacillus subtilis [4] = experiment: Antibacterial activity against Bacillus subtilis ATCC 6633 assessed after 24 hrs by serial dilution method; assay type: functional
How it was run: as §2

Pseudomonas aeruginosa [5] = experiment: Antibacterial activity against Pseudomonas aeruginosa isolate assessed after 24 hrs by serial dilution method; assay type: functional
How it was run: as §2

Escherichia coli [6] = experiment: Antibacterial activity against Escherichia coli isolate assessed after 24 hrs by serial dilution method; assay type: functional
How it was run: as §2

Klebsiella pneumoniae [7] = experiment: Antibacterial activity against Klebsiella pneumoniae isolate assessed after 24 hrs by serial dilution method; assay type: functional
How it was run: as §2

Escherichia coli [8] = experiment: Antibacterial activity against Escherichia coli ATCC assessed after 24 hrs by serial dilution method
Candida albicans [9] = experiment: Antifungal activity against Candida albicans ATCC 10231 assessed after 48 hrs by serial dilution method; assay type: functional; conditions: ATCC 10231, 48 h
How it was run: as §1

Staphylococcus aureus [10] = experiment: Antibacterial activity against drug-resistant Staphylococcus aureus assessed after 24 hrs by serial dilution method
Bacillus subtilis [11] = experiment: Antibacterial activity against drug-resistant Bacillus subtilis assessed after 24 hrs by serial dilution method
Klebsiella pneumoniae [12] = experiment: Antibacterial activity against Klebsiella pneumoniae RSHM 574 assessed after 24 hrs by serial dilution method
Escherichia coli [13] = experiment: Antibacterial activity against Escherichia coli ATCC 25922 assessed after 24 hrs by serial dilution method

Molecule	MIC (Pseudomonas aeruginosa [1])	MIC (Candida albicans [2])	MIC (Staphylococcus aureus [3]; ATCC 25923, 24 h)	MIC (Bacillus subtilis [4]; ATCC 6633, 24 h)	MIC (Pseudomonas aeruginosa [5])	MIC (Escherichia coli [6])	MIC (Klebsiella pneumoniae [7])	MIC (Escherichia coli [8])	MIC (Candida albicans [9])	MIC (Staphylococcus aureus [10])	MIC (Bacillus subtilis [11])	MIC (Klebsiella pneumoniae [12])	MIC (Staphylococcus aureus [3])	MIC (Bacillus subtilis [4])	MIC (Escherichia coli [13])
Nc1ccc(NC(=O)c2ccc(Br)cc2)c(O)c1	250 µg/mL (≈ 814 µM)	125 µg/mL (≈ 407 µM)	125 µg/mL (≈ 407 µM)	62.5 µg/mL (≈ 203 µM)	250 µg/mL (≈ 814 µM)	250 µg/mL (≈ 814 µM)	250 µg/mL (≈ 814 µM)	125 µg/mL (≈ 407 µM)	250 µg/mL (≈ 814 µM)	7.8 µg/mL (≈ 25.4 µM)	31.2 µg/mL (≈ 102 µM)	250 µg/mL (≈ 814 µM)			
GENTAMICIN SULFATE					1020 µg/mL	0.97 µg/mL	1020 µg/mL			1020 µg/mL	2050 µg/mL	> 4100 µg/mL	> 4100 µg/mL	512 µg/mL	1020 µg/mL
CCc1ccc(C(=O)Nc2ccc([N+](=O)[O-])cc2O)cc1	250 µg/mL (≈ 873 µM)	125 µg/mL (≈ 437 µM)	62.5 µg/mL (≈ 218 µM)	250 µg/mL (≈ 873 µM)	250 µg/mL (≈ 873 µM)	125 µg/mL (≈ 437 µM)	125 µg/mL (≈ 437 µM)	125 µg/mL (≈ 437 µM)	125 µg/mL (≈ 437 µM)	125 µg/mL (≈ 437 µM)	15.6 µg/mL (≈ 54.5 µM)	500 µg/mL (≈ 1750 µM)			
Cc1ccc(CC(=O)Nc2ccc([N+](=O)[O-])cc2O)cc1	250 µg/mL (≈ 873 µM)	250 µg/mL (≈ 873 µM)	250 µg/mL (≈ 873 µM)	125 µg/mL (≈ 437 µM)	250 µg/mL (≈ 873 µM)	250 µg/mL (≈ 873 µM)	250 µg/mL (≈ 873 µM)	125 µg/mL (≈ 437 µM)	62.5 µg/mL (≈ 218 µM)	500 µg/mL (≈ 1750 µM)	250 µg/mL (≈ 873 µM)	125 µg/mL (≈ 437 µM)			
O=C(Cc1ccc(F)cc1)Nc1cc([N+](=O)[O-])ccc1O	250 µg/mL (≈ 861 µM)	125 µg/mL (≈ 431 µM)	31.2 µg/mL (≈ 108 µM)	15.6 µg/mL (≈ 53.7 µM)	250 µg/mL (≈ 861 µM)	250 µg/mL (≈ 861 µM)	125 µg/mL (≈ 431 µM)	62.5 µg/mL (≈ 215 µM)	250 µg/mL (≈ 861 µM)	31.2 µg/mL (≈ 108 µM)	31.2 µg/mL (≈ 108 µM)	125 µg/mL (≈ 431 µM)			
O=C(Nc1ccc([N+](=O)[O-])cc1O)c1ccc(Br)cc1	250 µg/mL (≈ 742 µM)	125 µg/mL (≈ 371 µM)	7.8 µg/mL (≈ 23.1 µM)	3.9 µg/mL (≈ 11.6 µM)	250 µg/mL (≈ 742 µM)	250 µg/mL (≈ 742 µM)	125 µg/mL (≈ 371 µM)	62.5 µg/mL (≈ 185 µM)	250 µg/mL (≈ 742 µM)	500 µg/mL (≈ 1480 µM)	1.95 µg/mL (≈ 5.78 µM)	125 µg/mL (≈ 371 µM)			

Second part, led by results:

MIC (Pseudomonas aeruginosa [1])	MIC (Candida albicans [2])	MIC (Staphylococcus aureus [3]; ATCC 25923, 24 h)	MIC (Bacillus subtilis [4]; ATCC 6633, 24 h)	MIC (Pseudomonas aeruginosa [5])	MIC (Escherichia coli [6])	MIC (Klebsiella pneumoniae [7])	MIC (Escherichia coli [8])	MIC (Candida albicans [9])	MIC (Staphylococcus aureus [10])	MIC (Bacillus subtilis [11])	MIC (Klebsiella pneumoniae [12])	Molecule	MIC (Staphylococcus aureus [3])	MIC (Bacillus subtilis [4])	MIC (Escherichia coli [13])
125 µg/mL (≈ 508 µM)	125 µg/mL (≈ 508 µM)	62.5 µg/mL (≈ 254 µM)	125 µg/mL (≈ 508 µM)	250 µg/mL (≈ 1020 µM)	250 µg/mL (≈ 1020 µM)	250 µg/mL (≈ 1020 µM)	250 µg/mL (≈ 1020 µM)	125 µg/mL (≈ 508 µM)	15.6 µg/mL (≈ 63.4 µM)	125 µg/mL (≈ 508 µM)	125 µg/mL (≈ 508 µM)	Nc1ccc(NC(=O)c2ccc(F)cc2)c(O)c1			
125 µg/mL (≈ 437 µM)	250 µg/mL (≈ 873 µM)	250 µg/mL (≈ 873 µM)	15.6 µg/mL (≈ 54.5 µM)	250 µg/mL (≈ 873 µM)	250 µg/mL (≈ 873 µM)	250 µg/mL (≈ 873 µM)	125 µg/mL (≈ 437 µM)	250 µg/mL (≈ 873 µM)	125 µg/mL (≈ 437 µM)	62.5 µg/mL (≈ 218 µM)	125 µg/mL (≈ 437 µM)	Cc1ccc(CC(=O)Nc2cc([N+](=O)[O-])ccc2O)cc1			
125 µg/mL (≈ 452 µM)	125 µg/mL (≈ 452 µM)	62.5 µg/mL (≈ 226 µM)	250 µg/mL (≈ 903 µM)	125 µg/mL (≈ 452 µM)	125 µg/mL (≈ 452 µM)	250 µg/mL (≈ 903 µM)	125 µg/mL (≈ 452 µM)	125 µg/mL (≈ 452 µM)	31.2 µg/mL (≈ 113 µM)	62.5 µg/mL (≈ 226 µM)	125 µg/mL (≈ 452 µM)	Nc1ccc(NC(=O)Cc2ccc(Cl)cc2)c(O)c1			
62.5 µg/mL (≈ 244 µM)	62.5 µg/mL (≈ 244 µM)	15.6 µg/mL (≈ 60.9 µM)	62.5 µg/mL (≈ 244 µM)	125 µg/mL (≈ 488 µM)	125 µg/mL (≈ 488 µM)	62.5 µg/mL (≈ 244 µM)	125 µg/mL (≈ 488 µM)	62.5 µg/mL (≈ 244 µM)	15.6 µg/mL (≈ 60.9 µM)	31.2 µg/mL (≈ 122 µM)	62.5 µg/mL (≈ 244 µM)	CCc1ccc(C(=O)Nc2cc(N)ccc2O)cc1			
62.5 µg/mL (≈ 226 µM)	62.5 µg/mL (≈ 226 µM)	7.8 µg/mL (≈ 28.2 µM)	3.9 µg/mL (≈ 14.1 µM)	125 µg/mL (≈ 453 µM)	125 µg/mL (≈ 453 µM)	125 µg/mL (≈ 453 µM)	125 µg/mL (≈ 453 µM)	62.5 µg/mL (≈ 226 µM)	15.6 µg/mL (≈ 56.5 µM)	62.5 µg/mL (≈ 226 µM)	31.2 µg/mL (≈ 113 µM)	O=C(Nc1cc([N+](=O)[O-])ccc1O)c1ccc(F)cc1			
125 µg/mL (≈ 408 µM)	125 µg/mL (≈ 408 µM)	125 µg/mL (≈ 408 µM)	250 µg/mL (≈ 815 µM)	250 µg/mL (≈ 815 µM)	125 µg/mL (≈ 408 µM)	125 µg/mL (≈ 408 µM)	125 µg/mL (≈ 408 µM)	125 µg/mL (≈ 408 µM)	125 µg/mL (≈ 408 µM)	31.2 µg/mL (≈ 102 µM)	125 µg/mL (≈ 408 µM)	O=C(Cc1ccc(Cl)cc1)Nc1ccc([N+](=O)[O-])cc1O			
125 µg/mL (≈ 488 µM)	250 µg/mL (≈ 975 µM)	250 µg/mL (≈ 975 µM)	62.5 µg/mL (≈ 244 µM)	250 µg/mL (≈ 975 µM)	250 µg/mL (≈ 975 µM)	250 µg/mL (≈ 975 µM)	125 µg/mL (≈ 488 µM)	125 µg/mL (≈ 488 µM)	62.5 µg/mL (≈ 244 µM)	62.5 µg/mL (≈ 244 µM)	125 µg/mL (≈ 488 µM)	Cc1ccc(CC(=O)Nc2ccc(N)cc2O)cc1			
125 µg/mL (≈ 484 µM)	125 µg/mL (≈ 484 µM)	62.5 µg/mL (≈ 242 µM)	31.2 µg/mL (≈ 121 µM)	250 µg/mL (≈ 968 µM)	250 µg/mL (≈ 968 µM)	250 µg/mL (≈ 968 µM)	125 µg/mL (≈ 484 µM)	62.5 µg/mL (≈ 242 µM)	125 µg/mL (≈ 484 µM)	31.2 µg/mL (≈ 121 µM)	125 µg/mL (≈ 484 µM)	O=C(Nc1ccc([N+](=O)[O-])cc1O)c1ccccc1			
62.5 µg/mL (≈ 220 µM)	62.5 µg/mL (≈ 220 µM)	15.6 µg/mL (≈ 54.9 µM)	15.6 µg/mL (≈ 54.9 µM)	62.5 µg/mL (≈ 220 µM)	125 µg/mL (≈ 440 µM)	125 µg/mL (≈ 440 µM)	125 µg/mL (≈ 440 µM)	62.5 µg/mL (≈ 220 µM)	7.8 µg/mL (≈ 27.4 µM)	7.8 µg/mL (≈ 27.4 µM)	125 µg/mL (≈ 440 µM)	CC(C)(C)c1ccc(C(=O)Nc2ccc(N)cc2O)cc1			
